Measurements as given in ChEMBL document CHEMBL1126808, “Asymmetric synthesis and biological evaluation of beta-L-(2R,5S)- and alpha-L-(2R,5R)-1,3-oxathiolane-pyrimidine and -purine nucleosides as potential anti-HIV agents” (J Med Chem, 1993).

How the values were obtained:
[1] = tested on: Human immunodeficiency virus 1; assay: Cytotoxicity against human peripheral blood mononuclear (PBM) cells […]; assay type: functional
Method in brief: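 Uninfected PHA-stimulated human PBM cells were cultured with or without drug, then aliquots were counted in trypan blue. IC50 came from a median-effect plot of dose–effect data.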

[2] = tested on: Human immunodeficiency virus; assay: Anti-HIV-1 activity against human peripheral blood mononuclear (PBM) cells infected with HIV-1 strain LAV; assay type: functional, organism-based
Method in brief: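 Mitogen-stimulated human PBM cells infected with HIV-1 LAV at MOI 0.1 (titred by limiting dilution in PBM cells). Compounds were diluted into medium from 40 mM DMSO stocks (final DMSO <0.25%) and added about 45 min after infection. Read-out was supernatant RT level. EC50 came from a median-effect plot of dose–effect data.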

Structure (SMILES)	IC50 [1] [µM]	EC50 ([2]; Human immunodeficiency virus 1) [µM]	EC50 [2] [µM]
Nc1nc(=O)n([C@H]2CS[C@H](CO)O2)cc1Cl	> 100	> 100	–
O=c1[nH]c(=O)n([C@H]2CS[C@H](CO)O2)cc1I	> 100	157	–
O=c1[nH]c(=O)n([C@@H]2CS[C@H](CO)O2)cc1Br	> 100	> 100	–
OC[C@@H]1O[C@H](n2cnc3c(O)ncnc32)CS1	> 100	> 100	–
Nc1nc(=O)n([C@@H]2CS[C@H](CO)O2)cc1F [EMTRICITABINE]	> 100	0.0013	–
Nc1nc(=O)n([C@@H]2CS[C@H](CO)O2)cc1Br	> 100	2.51	–
CNc1ncnc2c1ncn2[C@H]1CS[C@H](CO)O1	> 100	13	–
Nc1ccn([C@@H]2CS[C@H](CO)O2)c(=O)n1 (stereo in doubt; form 2) [LAMIVUDINE]	–	–	0.06
Nc1ccn([C@@H]2CS[C@H](CO)O2)c(=O)n1 (stereo in doubt; form 1) [LAMIVUDINE]	–	–	0.21
Nc1nc(=O)n([C@H]2CS[C@H](CO)O2)cc1F	> 100	0.43	–
O=c1ccn([C@@H]2CS[C@H](CO)O2)c(=O)[nH]1	> 100	11.7	–
Nc1nc(F)nc2c1ncn2[C@@H]1CS[C@H](CO)O1	> 100	16.3	–
OC[C@@H]1O[C@@H](n2cnc3c(Cl)ncnc32)CS1	> 100	2.75	–
Nc1ncnc2c1ncn2[C@H]1CS[C@H](CO)O1	> 100	78.9	–
O=c1[nH]c(=O)n([C@@H]2CS[C@H](CO)O2)cc1I	> 100	92.9	–
Nc1ccn([C@@H]2CS[C@H](CO)O2)c(=O)n1 (stereo in doubt; 13) [LAMIVUDINE]	–	–	0.0018
O=c1[nH]c(=O)n([C@H]2CS[C@H](CO)O2)cc1F	> 100	> 100	–
O=c1[nH]c(=O)n([C@@H]2CS[C@H](CO)O2)cc1Cl	> 100	> 100	–
Nc1nc(=O)n([C@H]2CS[C@H](CO)O2)cc1I	> 100	> 100	–
Nc1nc(=O)n([C@H]2CS[C@H](CO)O2)cc1Br	> 100	> 100	–
O=c1ccn([C@H]2CS[C@H](CO)O2)c(=O)[nH]1	> 100	32.8	–

Structure (SMILES)	IC50 [1] [µM]	EC50 ([2]; Human immunodeficiency virus 1) [µM]	EC50 [2] [µM]
Cc1cn([C@H]2C[C@H](N=[N+]=[N-])[C@@H](CO)O2)c(=O)[nH]c1=O [ZIDOVUDINE]	> 100	0.004	–
Nc1nc(Cl)c2ncn([C@H]3CS[C@H](CO)O3)c2n1	> 100	42.1	–
O=c1[nH]c(=O)n([C@H]2CS[C@H](CO)O2)cc1Br	> 100	121	–
Nc1nc(F)nc2c1ncn2[C@H]1CS[C@H](CO)O1	> 100	15.8	–
CNc1ncnc2c1ncn2[C@@H]1CS[C@H](CO)O1	> 100	15	–
Cc1cn([C@@H]2CS[C@H](CO)O2)c(=O)nc1N	> 100	1.9	–
Nc1nc(=O)n([C@@H]2CS[C@H](CO)O2)cc1Cl	> 100	31.8	–
Nc1ccn([C@@H]2CS[C@H](CO)O2)c(=O)n1 (stereo in doubt; 14) [LAMIVUDINE]	> 100	–	10.1
Nc1nc(=O)n([C@@H]2CS[C@H](CO)O2)cc1I	> 100	0.14	–
Nc1nc(Cl)c2ncn([C@@H]3CS[C@H](CO)O3)c2n1	> 100	9.8	–
Nc1ncnc2c1ncn2[C@@H]1CS[C@H](CO)O1	> 100	1.01	–
Nc1nc(O)c2ncn([C@@H]3CS[C@H](CO)O3)c2n1	> 100	10.2	–
O=c1[nH]c(=O)n([C@H]2CS[C@H](CO)O2)cc1Cl	> 100	> 100	–
Cc1cn([C@H]2CS[C@H](CO)O2)c(=O)[nH]c1=O	> 100	4.4	–
Cc1cn([C@@H]2CS[C@H](CO)O2)c(=O)[nH]c1=O	> 100	34.3	–
OC[C@@H]1O[C@H](n2cnc3c(Cl)ncnc32)CS1	> 100	1.44	–
Cc1cn([C@H]2CS[C@H](CO)O2)c(=O)nc1N	> 100	0.45	–
OC[C@@H]1O[C@@H](n2cnc3c(O)ncnc32)CS1	> 100	> 100	–
O=c1[nH]c(=O)n([C@@H]2CS[C@H](CO)O2)cc1F	> 100	> 100	–
Nc1nc(O)c2ncn([C@H]3CS[C@H](CO)O3)c2n1	> 100	> 100	–
